Legend:
Mus musculus [1] = experiment: Nonspecific resistance against Pseudomonas aeruginosa infection in mice; administration of a single dose (12.5 mg/kg) 1 day prior to infection, group size 10 mice; assay type: functional
Method in brief: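 B6D2F1 mice given cyclophosphamide 200 mg/kg s.c. on day -4, then a single i.v. dose of 12.5 mg/kg on day -1 (Tris salts). Survival scored after 4 days of observation. Groups of 10 mice.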

Mus musculus [2] = species: Mus musculus; experiment: Compound was tested for its potency to induce TNF-alpha in murine macrophage cultures in the presence of INF at 10 mg/mL concentration; assay type: functional
Method in brief: (§1)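 Macrophages derived from B6D2F1 mouse bone marrow (8-10 days with L929 supernatant as CSF-1 source), plated at 10⁶ cells/mL. Adherent cells primed overnight with 100 units/mL interferon γ, washed, then incubated 4 h with compound in serum-free medium. TNF-α in supernatants determined by cytotoxicity to actinomycin-D-treated L929 cells, as IU/mL.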

Mus musculus [3] = species: Mus musculus; experiment: Compound was tested for its potency to induce TNF-alpha in murine macrophage cultures in the presence of INF at 1 mg/mL concentration; assay type: functional; method in brief: as §1
Mus musculus [4] = species: Mus musculus; experiment: Compound was tested for its potency to induce TNF-alpha in murine macrophage cultures in the absence of INF at 1 mg/mL concentration; assay type: functional
Method in brief: (§2)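 Bone marrow cells from B6D2F1 mouse femurs differentiated 8-10 days at 37 °C, 5% CO2 in DMEM with 10% FCS, 5% horse serum and 20% L929 supernatant (CSF-1). Macrophages at 10⁶ cells/mL adhered 3 h, then incubated overnight without IFN-γ. Washed, exposed 4 h to compound in serum-free medium. Supernatant TNF-α measured by cytotoxicity to actinomycin-D-treated L929 cells, as IU/mL.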

[5] = The endotoxic potential (LD50) by iv administration and ip administration of galactosamine (400 mg/kg); assay type: ADME, organism-based; details: mouse, in vivo
Method in brief: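 C57BL/6 mice, groups of six. Serial dilutions given i.v. by tail vein (0.2 mL, saline, or isotonic glucose with 1% ethanol) together with galactosamine 400 mg/kg i.p. LD50 calculated by probit analysis from survivors at 1 day.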

Mus musculus [6] = species: Mus musculus; experiment: Compound was tested for its potency to induce TNF-alpha in murine macrophage cultures in the absence of INF at 10 mg/mL concentration; assay type: functional; method in brief: as §2
Mus musculus [7] = species: Mus musculus; experiment: Effective dose against Pseudomonas aeruginosa infection in mice; assay type: functional
Method in brief: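 B6D2F1 mice made myelosuppressed with cyclophosphamide 200 mg/kg sc on day -4. Compound given iv as Tris salt on day -1. Survival scored over 4 days, groups of 10. ED50 obtained by Probit analysis.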

Row | Structure (SMILES) | NSR survival rate (Mus musculus [1]) | Activity (Mus musculus [2]) [IU ml-1] | Activity (Mus musculus [3]) [IU ml-1] | Activity (Mus musculus [4]) [IU ml-1] | LD50 [5] [mg/kg] | Activity (Mus musculus [6]) [IU ml-1] | ED50 (Mus musculus [7]) [mg/kg]
1 | CCCCCCCCCCCC(O)CC(=O)NC1C(OC(=O)CC[C@@H](NC(=O)CC(O)CCCCCCCCCCC)C(=O)O)OC(CO)C(O)C1OC(=O)CC(O)CCCCCCCCCCC (stereo partly drawn) | 10 | >2409 | >2409 | 518 | 0.04 | 688 | 0.3
2 | CCCCCCCCCCCC(O)CC(=O)NC1C(OC(=O)C[C@@H](NC(=O)CC(O)CCCCCCCCCCC)C(=O)O)OC(CO)C(O)C1OC(=O)CC(O)CCCCCCCCCCC (stereo partly drawn) | 10 | 2768 | 2708 | 218 | < 0.05 | 618 | 3.1
3 | CCCCCCCCCCCC(O)CC(=O)NC1C(OC(=O)CC[C@H](NC(=O)CC(O)CCCCCCCCCCC)C(=O)O)OC(CO)C(O)C1NC(=O)CC(O)CCCCCCCCCCC (stereo partly drawn) | 8 | 1570 | 294 | 175 | 0.2 | 1069 | 1.5
4 | CCCCCCCCCCCC(O)CC(=O)NC1C(OC(=O)CC[C@@H](NC(=O)CC(O)CCCCCCCCCCC)C(=O)O)OC(CO)C(O)C1NC(=O)CC(O)CCCCCCCCCCC (stereo partly drawn) | 3 | 609 | 151 | 27 | 5.1 | 464 | > 25
5 | CCCCCCCCCCCC(O)CC(=O)NC1C(OCCCN(CC(=O)O)C(=O)CC(O)CCCCCCCCCCC)OC(CO)C(O)C1OC(=O)CC(O)CCCCCCCCCCC (stereo not drawn) | 10 | 3050 | 920 | 523 | 0.1 | 1498 | 1.5
6 | CCCCCCCCCCCC(O)CC(=O)NC1C(OC(=O)C[C@H](NC(=O)CC(O)CCCCCCCCCCC)C(=O)O)OC(CO)C(O)C1OC(=O)CC(O)CCCCCCCCCCC (stereo partly drawn) | 8 | 899 | 25 | 0 | 1 | 446 | > 12.5
7 | CCCCCCCCCCCC(O)CC(=O)NC1C(OCCCN(CC(=O)O)C(=O)CC(O)CCCCCCCCCCC)OC(CO)C(O)C1O (stereo not drawn) | 3 | 0 | – | – | > 5 | 0 | –
8 | CCCCCCCCCCCC(O)CC(=O)NC1C(OC(=O)CC[C@H](NC(=O)CC(O)CCCCCCCCCCC)C(=O)O)OC(CO)C(O)C1OC(=O)CC(O)CCCCCCCCCCC (stereo partly drawn) | 9 | 3285 | 1511 | 270 | 0.3 | 576 | 5.7

From ChEMBL document CHEMBL1126219, “Acyclic analogues of lipid A: synthesis and biological activities” (J Med Chem, 1992)
